Experimental findings from ChEMBL document CHEMBL1133172, “Discovery of orally active nonpeptide vitronectin receptor antagonists based on a 2-benzazepine Gly-Asp mimetic” (J Med Chem, 2000) are described below.

Broadly, the half-life is the time needed for the level to fall by half in the phase considered. A lower half-life goes with fast loss. For orientation: clearance means the volume of plasma or blood freed of the substance per unit of time. Higher therefore signals a high capacity for elimination. A word on the bioavailability: it is dose-corrected exposure relative to a reference, in per cent. Low values mean poor availability, high ones good availability. The term IC50 denotes the concentration that inhibits the measured activity by half. Lower therefore signals inhibition by little substance. The Ki is the dissociation constant of the complex between target and ligand, obtained from inhibition or displacement.

The nature of data set [1]: Half life period in rat. The data set is classed as ADME, organism-based. Particulars: in vivo. Summed up: (§1)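 Rats; plasma concentration–time data of test compound from two to three separate animals, analysed noncompartmentally for half-life and clearance.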
A short description of data set [2]: Plasma clearance in rat. The data set is classed as ADME, organism-based. Summed up:
as §1

Data set [3] is described as follows: Oral bioavailability in rat. Type of data set: ADME, organism-based. Particulars: in vivo. The essentials:
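Rat iv and po dosing; plasma concentration–time data from two to three animals; oral bioavailability calculated from dose-normalized iv and po AUC values.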

In data set [4] the target is T1, Integrin alpha-V/beta-3 (Homo sapiens, UniProt P05106+P06756). Kind of data set: HEK cell adhesion mediated by alpha v beta 3 integrin. The data set is classed as functional, cell-based, HEK293. The essentials:
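HEK 293 cells transfected with human αvβ3; inhibition of their adhesion to purified human vitronectin measured. IC50 as the mean of two experiments run in triplicate, with an internal standard.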

The target of data set [5] is T1, Integrin alpha-V/beta-3. Kind of data set: Binding affinity for Vitronectin receptor (alpha V beta 3). The data set is classed as protein-complex assay. Summed up:
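Competition binding to human αvβ3 with displacement of 3H-SK&F 107260; Ki from the mean of two to three separate experiments.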

For data set [6], the target named is Integrin alpha-IIb/beta-3 (Homo sapiens, UniProt P05106+P08514). Kind of data set: Binding affinity for alpha IIb beta-3 integrin. The data set is classed as protein-complex assay. The essentials: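 Human αIIbβ3 competition binding, 3H-SK&F 107260 as the displaced radioligand; Ki averaged over two to three separate experiments.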
Chain of Integrin alpha-IIb/beta-3 (P05106 27-788 limits assumed): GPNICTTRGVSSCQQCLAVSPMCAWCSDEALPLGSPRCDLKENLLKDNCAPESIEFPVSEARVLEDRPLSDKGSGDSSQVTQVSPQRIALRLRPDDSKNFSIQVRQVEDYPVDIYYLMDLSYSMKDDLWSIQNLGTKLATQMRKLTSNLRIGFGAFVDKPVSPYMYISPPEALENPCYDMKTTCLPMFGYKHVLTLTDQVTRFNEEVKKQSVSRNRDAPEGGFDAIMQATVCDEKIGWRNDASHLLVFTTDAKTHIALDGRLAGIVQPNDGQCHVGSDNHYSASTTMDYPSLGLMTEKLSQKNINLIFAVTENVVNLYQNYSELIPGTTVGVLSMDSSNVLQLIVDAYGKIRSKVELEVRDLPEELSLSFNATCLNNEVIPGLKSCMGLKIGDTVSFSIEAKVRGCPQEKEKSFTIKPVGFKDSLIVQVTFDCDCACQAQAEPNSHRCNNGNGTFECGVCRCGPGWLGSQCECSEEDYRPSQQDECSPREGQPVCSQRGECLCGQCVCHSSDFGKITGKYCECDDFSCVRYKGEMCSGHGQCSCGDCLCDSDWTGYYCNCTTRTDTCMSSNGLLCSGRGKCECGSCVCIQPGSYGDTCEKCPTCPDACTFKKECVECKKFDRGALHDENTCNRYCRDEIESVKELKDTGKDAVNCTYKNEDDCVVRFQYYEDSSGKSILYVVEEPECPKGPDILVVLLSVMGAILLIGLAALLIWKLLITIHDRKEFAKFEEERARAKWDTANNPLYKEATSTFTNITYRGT
Chain of Integrin alpha-IIb/beta-3 (P08514 32-887 limits assumed): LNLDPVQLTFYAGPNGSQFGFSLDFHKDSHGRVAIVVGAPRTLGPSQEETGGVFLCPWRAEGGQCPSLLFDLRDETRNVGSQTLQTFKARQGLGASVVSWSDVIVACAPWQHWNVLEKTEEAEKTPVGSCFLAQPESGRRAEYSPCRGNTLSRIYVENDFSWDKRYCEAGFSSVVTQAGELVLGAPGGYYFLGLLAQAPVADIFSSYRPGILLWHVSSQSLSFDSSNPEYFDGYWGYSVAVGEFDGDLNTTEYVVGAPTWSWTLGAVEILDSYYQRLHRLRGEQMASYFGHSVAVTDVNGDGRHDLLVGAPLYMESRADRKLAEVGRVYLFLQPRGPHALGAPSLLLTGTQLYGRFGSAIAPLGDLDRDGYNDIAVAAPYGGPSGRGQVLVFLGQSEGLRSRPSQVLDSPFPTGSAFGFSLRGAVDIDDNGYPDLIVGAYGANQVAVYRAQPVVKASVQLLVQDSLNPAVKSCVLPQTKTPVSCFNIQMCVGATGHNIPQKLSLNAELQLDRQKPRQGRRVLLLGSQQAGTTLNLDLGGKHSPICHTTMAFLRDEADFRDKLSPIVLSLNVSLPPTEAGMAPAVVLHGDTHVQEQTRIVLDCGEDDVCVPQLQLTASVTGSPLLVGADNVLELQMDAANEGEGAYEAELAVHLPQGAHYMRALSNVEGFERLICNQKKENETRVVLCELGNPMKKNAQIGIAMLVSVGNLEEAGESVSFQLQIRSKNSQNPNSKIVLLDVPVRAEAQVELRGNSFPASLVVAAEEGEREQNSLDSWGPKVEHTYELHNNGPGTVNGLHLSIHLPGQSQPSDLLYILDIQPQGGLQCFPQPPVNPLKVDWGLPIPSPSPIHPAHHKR
Chain of Integrin alpha-IIb/beta-3 (P08514 891-1039 limits assumed): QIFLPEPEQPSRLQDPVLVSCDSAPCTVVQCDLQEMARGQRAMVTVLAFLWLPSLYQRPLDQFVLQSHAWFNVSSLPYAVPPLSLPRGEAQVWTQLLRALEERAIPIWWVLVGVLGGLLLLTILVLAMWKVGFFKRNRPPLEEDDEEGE

T1 sequence (P05106 27-788 limits assumed): as the sequence (P05106 27-788 limits assumed) above
T1 sequence (P06756 31-889 limits assumed): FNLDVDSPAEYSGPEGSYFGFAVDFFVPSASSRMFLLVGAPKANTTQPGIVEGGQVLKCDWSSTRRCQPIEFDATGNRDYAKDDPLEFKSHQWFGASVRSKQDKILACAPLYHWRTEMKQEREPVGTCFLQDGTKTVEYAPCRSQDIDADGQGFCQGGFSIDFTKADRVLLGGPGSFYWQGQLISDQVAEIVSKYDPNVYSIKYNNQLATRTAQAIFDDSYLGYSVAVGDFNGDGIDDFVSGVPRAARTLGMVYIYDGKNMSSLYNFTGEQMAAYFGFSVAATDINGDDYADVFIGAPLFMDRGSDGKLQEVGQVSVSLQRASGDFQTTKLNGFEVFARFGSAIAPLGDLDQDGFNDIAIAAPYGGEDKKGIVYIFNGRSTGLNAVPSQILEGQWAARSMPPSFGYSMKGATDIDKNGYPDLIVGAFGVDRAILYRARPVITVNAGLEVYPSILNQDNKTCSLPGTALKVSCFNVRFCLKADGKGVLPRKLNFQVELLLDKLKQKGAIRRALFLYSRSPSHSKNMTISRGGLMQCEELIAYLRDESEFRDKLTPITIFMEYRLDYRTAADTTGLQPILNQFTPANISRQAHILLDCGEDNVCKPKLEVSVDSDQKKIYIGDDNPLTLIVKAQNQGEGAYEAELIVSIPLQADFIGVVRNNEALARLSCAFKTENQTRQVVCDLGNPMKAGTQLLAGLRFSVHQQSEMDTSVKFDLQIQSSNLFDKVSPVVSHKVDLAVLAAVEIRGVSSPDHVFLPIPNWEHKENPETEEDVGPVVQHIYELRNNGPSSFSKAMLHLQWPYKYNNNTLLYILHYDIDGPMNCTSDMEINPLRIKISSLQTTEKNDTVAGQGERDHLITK
T1 sequence (P06756 891-1048 limits assumed): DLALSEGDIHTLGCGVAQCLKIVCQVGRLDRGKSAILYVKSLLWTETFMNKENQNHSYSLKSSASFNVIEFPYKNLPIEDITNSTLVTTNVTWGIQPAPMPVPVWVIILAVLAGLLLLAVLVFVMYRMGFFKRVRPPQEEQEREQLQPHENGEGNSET

For `O=C(O)C[C@@H]1Cc2ccc(OCCCNc3ccccn3)cc2Cc2ccccc21`, in data set [1], the half-life was determined as 192 min. In data set [2], the clearance is 4 mL/min/kg.

In data set [3], `CN1Cc2cc(OCCCNc3ccccn3)ccc2CC(CC(=O)O)C1=O` (stereo unspecified) gave a bioavailability of 9%. This compound showed a half-life in data set [1] of 16 min. In data set [2], this compound displayed a clearance of 50 mL/min/kg. At Integrin alpha-V/beta-3 [4], this compound gave an IC50 of 75 nM. Further, the Ki on Integrin alpha-V/beta-3 [5] turned out to be 1.9 nM; in data set [6] it was 30000 nM.

For the compound `O=C(O)CC1Cc2ccc(OCCCNc3ccccn3)cc2CN(CC(F)(F)F)C1=O` (stereo unspecified), the bioavailability in data set [3] was determined as 19%. This compound displayed a half-life in data set [1] of 25 min. In addition, the clearance in data set [2] was found to be 63 mL/min/kg. On Integrin alpha-V/beta-3 [4], it took 53 nM to reach half-maximal inhibition (IC50). For the same compound, the figures for the Ki (at Integrin alpha-V/beta-3 [5]; in data set [6]) were 1.3 nM and 9000 nM, respectively.

Compound `O=C(O)C[C@H]1Cc2ccc(OCCCNc3ccccn3)cc2CN(CC(F)(F)F)C1=O` gave a bioavailability in data set [3] of 4%. Besides, in data set [1], the half-life is 19 min. Moreover, in data set [2], the clearance was found to be 60 mL/min/kg. The compound also returned an IC50 on Integrin alpha-V/beta-3 [4] of 390 nM. For the same compound, at Integrin alpha-V/beta-3 [5], the Ki was determined as 20 nM.

In turn, `CNc1cccc(CCOc2ccc3c(c2)CN(CC(F)(F)F)C(=O)[C@H](CC(=O)O)C3)n1` displayed a bioavailability in data set [3] of 72%. Further, in data set [1], the half-life amounted to 53 min. Also, the clearance in data set [2] was determined as 25 mL/min/kg. In addition, the IC50 against Integrin alpha-V/beta-3 [4] amounted to 3 nM. Further, the inhibitory constant (Ki) was determined as 1.2 nM on Integrin alpha-V/beta-3 [5] and 3800 nM in data set [6].

Take `O=C(O)C[C@@H]1Cc2ccc(OCCCNc3ccccn3)cc2CN(CC(F)(F)F)C1=O`: the bioavailability in data set [3] came out at 34%. In data set [1], this compound yielded a half-life of 360 min. Moreover, the clearance in data set [2] is 16 mL/min/kg. On Integrin alpha-V/beta-3 [4], this compound yielded a half-inhibitory concentration (IC50) of 12 nM. Also, the Ki at Integrin alpha-V/beta-3 [5] came to 0.9 nM; in data set [6] it was 3300 nM.
